Sampled rows, rich in hits. Any-hit rate of the full collection: about 3%.
Pemphigus Ab inh: inhibitors of pemphigus antibody binding to human desmoglein-3. binding (percent of control), % at 10 µM. DSG3-coupled beads, scFv-anti-DSG3-GFP binding, flow cytometry; hits give low values. 310,000 tested, 0.48% active;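 active = binding more than 3 SD below its plate's average and above zero; inconclusive = below that plate limit but binding exactly zero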;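 also: hits lower antibody fragment binding to DSG3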
Target sequence (P32926 whole entry, looked up, the tested form may be a part): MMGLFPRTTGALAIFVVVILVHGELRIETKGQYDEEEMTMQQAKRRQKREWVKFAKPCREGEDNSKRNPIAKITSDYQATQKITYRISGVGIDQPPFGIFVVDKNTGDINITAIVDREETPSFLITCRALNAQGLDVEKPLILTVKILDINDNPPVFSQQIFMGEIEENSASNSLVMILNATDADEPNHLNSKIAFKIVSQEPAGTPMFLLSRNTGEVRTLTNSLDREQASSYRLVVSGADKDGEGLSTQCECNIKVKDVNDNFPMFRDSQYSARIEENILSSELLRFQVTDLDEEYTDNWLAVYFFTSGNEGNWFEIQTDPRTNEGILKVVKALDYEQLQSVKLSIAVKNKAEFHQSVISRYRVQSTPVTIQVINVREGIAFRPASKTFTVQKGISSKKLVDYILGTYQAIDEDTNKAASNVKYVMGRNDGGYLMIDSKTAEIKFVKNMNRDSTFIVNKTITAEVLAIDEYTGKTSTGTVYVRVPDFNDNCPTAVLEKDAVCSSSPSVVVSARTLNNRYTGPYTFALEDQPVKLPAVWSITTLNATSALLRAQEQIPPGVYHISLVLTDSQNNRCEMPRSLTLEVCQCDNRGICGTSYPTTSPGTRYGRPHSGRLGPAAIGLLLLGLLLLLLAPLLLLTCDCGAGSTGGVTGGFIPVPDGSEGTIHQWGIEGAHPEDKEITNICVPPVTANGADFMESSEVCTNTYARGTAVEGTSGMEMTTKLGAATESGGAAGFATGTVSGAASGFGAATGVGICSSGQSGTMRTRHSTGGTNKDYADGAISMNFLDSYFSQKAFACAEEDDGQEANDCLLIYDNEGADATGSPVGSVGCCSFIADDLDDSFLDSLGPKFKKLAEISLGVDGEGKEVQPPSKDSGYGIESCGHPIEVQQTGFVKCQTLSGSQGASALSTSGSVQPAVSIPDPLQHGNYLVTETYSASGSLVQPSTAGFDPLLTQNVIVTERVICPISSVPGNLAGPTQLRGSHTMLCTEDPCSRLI
HNF4A DNA FP: change in binding of human HNF4 alpha to DNA; HNF4a-FITC DNA binding, fluorescence polarization, 1 h; activity change, % at 10 µM; AID 1224865; 360,000 tested, 0.3% active; in the data active = activity change above about 30%, passing the limit was not always enough
Myeloid diff 2: promotes myeloid progenitor differentiation. 360,000 tested, 1% active. calls only at 10 µM. AID 624256. ER-HoxA9 myeloid progenitors, lysozyme-GFP differentiation, flow cytometry;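 active = normalized GFP-positive differentiation at or above the plate's own cutoff, the solvent-only control mean plus 3 SD; inconclusive = no clear call, values can overlap the other calls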;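 also: cells exposed to compound for four days before flow analysis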
Granule exo inh: lytic granule exocytosis inhibition; inhibition, % at 10 µM; TALL-104 LAMP-1 surface exposure, flow cytometry; cells stimulated with thapsigargin and PMA; AID 651702; 360,000 tested, 0.66% active;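 active = inhibition above about 55%, limit read from the data; inconclusive = no clear call, values can overlap the other calls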
SENP1 inh: inhibitors of human SENP1 SUMO protease catalytic domain; 360,000 tested, 0.21% active; inhibition, % at 10 µM; recombinant SENP1 catalytic domain, CyPet-SUMO1-YPet FRET cleavage; AID 624204; Q9P0U3;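 active = inhibition at least 30% at 10 µM, raw YFP signal under a set limit, fluorescence ratio 0.5 to 1.5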
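Test system: hSENP1 catalytic domain, recombinant; Amount: 20 pM final SENP1 enzyme; Medium: Tris pH 8 buffer plus EDTA, NaCl, BME, BSA, NP40, catalase; Schedule: 50 min enzyme reaction, room temperature, light-protected; Technique: FRET fluorescence in CFP and YFP emission channels; Controls: no-enzyme wells low, DMSO-plus-enzyme wells high control.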
Cardio protect: modulators protecting cardiomyocytes from myocardial damage; H9c2 cardiomyocytes, H2O2 injury protection, ATPLite, 2 h; protection from H2O2 cell death, % at 20 µM; 360,000 tested, 0.63% active;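 active = compounds giving at least 50% protection of heart cells from peroxide-induced death in the single-dose screen, raw or plate-pattern-corrected value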
Each line names hits and unclear results; the compound was inactive in the other large screens.

Cc1c(-c2ccc(Cl)cc2)oc(=O)c2c(N)n(-c3ccccc3)nc12	Pemphigus Ab inh -17
Cc1cc(C)c(C)c(S(=O)(=O)NCc2ccncc2)c1C	none (no result: Pemphigus Ab inh)
O=C(Oc1ccccc1/C=C\C(=O)c1cc2ccccc2o1)c1cccc(F)c1	Myeloid diff 2 inconclusive
CC[C@H](C)C(C(=O)N1CCN(C(=O)OC(C)(C)C)CC1)n1cc(C(Cc2ccc(O)cc2)NC(=O)OC(C)(C)C)nn1 (some centres undefined)	Cardio protect 50.6
CC(=O)NC(CC(=O)OCC(=O)N1CCN(S(=O)(=O)c2ccc(C)cc2C)CC1)c1ccccc1 (centres undefined)	none
CC(C)N1CC=C2C(C#N)=C(N)C(C#N)(C#N)C(c3ccccc3)C2C1 (centres undefined)	none (no result: Pemphigus Ab inh)
Cc1ccc(S(=O)(=O)N2CCCCC2)cc1NS(=O)(=O)c1ccc(Cl)c(C(=O)O)c1	none
O=C(CSc1n[nH]c(-c2ccccc2)n1)c1ccc(O)c(O)c1	Cardio protect 79.5
O=C(Nc1ccc(S(=O)(=O)N2CCOCC2)cc1)c1ccc([N+](=O)[O-])o1	Myeloid diff 2 inconclusive
O=C(Cn1cccc1C(=O)c1ccccc1)NCc1ccccc1	none (no result: Pemphigus Ab inh)
O=C(N/N=C/c1c(O)ccc2ccccc12)c1cccc(C(F)(F)F)c1	HNF4A DNA FP 92, Myeloid diff 2 inconclusive
CCCN(C(=O)CSCC(=O)Nc1ccc(OC)cc1)c1c(N)n(Cc2ccccc2)c(=O)[nH]c1=O	none
Cc1[nH]c2ccccc2c1C1=CC(=O)C=CC1=O	Pemphigus Ab inh 64.9
Cc1ccccc1OCCC(=O)OCC(=O)NCCc1ccccc1	none
Cc1nnc(NC(=O)C2CSC3(C)CCC(=O)N23)s1 (centres undefined)	none
CC(C)(O)C#Cc1ccc(N2C(c3ccsc3)=Cc3ccc(F)cc3C2c2c[nH]c3ccc(C#N)cc23)cc1 (centres undefined)	Myeloid diff 2 active (no result: Pemphigus Ab inh, Cardio protect)
O=C(c1ccc(=O)[nH]c1)N1CCCc2ccccc21	none
CCOC(=O)[C@]12CCC=C1N(CCC1=CCCCC1)C(=O)[C@H](CC(=O)NCc1ccc(OC)c(OC)c1)C2	none (no result: Pemphigus Ab inh, Cardio protect)
COc1cccc(C(=O)Nc2cc(C(=O)NCCc3ccccc3)ccc2Cl)c1	none
CCCCC(CCCC)=N/N=C/c1c(O)n(CC)c2cc(C3=NNC(=O)CC3)ccc12	none (no result: Pemphigus Ab inh)
COc1ccc(/C=N/NC(=O)c2ccn[nH]2)cc1Cn1nc(C)c([N+](=O)[O-])c1C	none
CCCCOc1ccc(-c2c(C#N)c(N)nc(SCC(N)=O)c2C#N)cc1	none
Oc1ccc(/C=N/Nc2nc(-c3cccnc3)nc3ccccc23)c(O)c1	Pemphigus Ab inh 78, HNF4A DNA FP 36
CC(=O)c1ccc(NC(=O)c2ccc(C)c(S(=O)(=O)N3CCOCC3)c2)cc1	Pemphigus Ab inh 67
CCCCNc1c(-c2ccc(-c3cccc(Cl)c3)cc2)nc2ccccn12	none
Cc1ccc(C)c(Oc2cc(F)nc(N)n2)c1	Myeloid diff 2 active
N#C/C(=C\c1ccc(O)c(O)c1)C(=O)NCCCc1ccccc1	Cardio protect 88.7
Cc1sc2nc(NCCO)[nH]c(=O)c2c1C	Cardio protect 72
CCOC(=O)C(=CNc1cccnc1Oc1ccc(C)c2c1CCC2)C(=O)OCC	none
COc1ccccc1NC1=C(NC(C)=O)C(=O)c2ccccc2C1=O	Granule exo inh 90
CC(C)N1CC(O)=C(c2nc3ccccc3[nH]2)C1=N	none
O=C(Nc1ccc(Nc2ccncc2)cc1)c1ccc(Nc2ccnc3ccc([N+](=O)[O-])cc23)cc1	Pemphigus Ab inh 60
CC(C)OC(=O)c1cc(C(=O)c2cc(Br)ccc2O)coc1=N	none
NSc1nc(N)c2nc(-c3ccccc3)c(-c3ccccc3)nc2n1	Pemphigus Ab inh 67
COc1ccc(-c2cc(-c3ccccc3O)[nH]n2)cc1	none
Cc1ccccc1-n1nc2c(c1NC(=O)c1ccco1)CS(=O)(=O)C2	none
CN(C)S(=O)(=O)c1cccc(-c2nn(-c3ccccc3)cc2/C=C2\SC(=S)NC2=O)c1	HNF4A DNA FP 59
COCCCn1c(=O)/c(=C\c2ccc(OC(F)F)c(OC)c2)s/c1=C(/C#N)C(N)=O	HNF4A DNA FP 51
OC(Cn1ccnc1)c1ccc(Cl)cc1Cl (centres undefined)	none
Cc1cccc(CS(=O)(=O)c2ncc(Cl)c(C(=O)Nc3nnc(C(C)C)s3)n2)c1	Pemphigus Ab inh 93, Myeloid diff 2 inconclusive
CC(O)C(NC=C1C(=O)OC(C)(C)OC1=O)C(=O)O (centres undefined)	none
O=C(Nc1ccc2nc(-c3cccs3)[nH]c2c1)c1cccs1	none
CC1CCCCC1NC(=O)CCCCn1c(=O)[nH]c2ccsc2c1=O (centres undefined)	Myeloid diff 2 active (no result: Pemphigus Ab inh)
COc1cc(/C=C2\SC(=S)N(C(Cc3ccccc3)C(=O)O)C2=O)ccc1O (centres undefined)	HNF4A DNA FP 35
CCOn1c(=O)c(C)[n+]([O-])c2ccccc21	none
O=c1cnn(Cc2c(Cl)cccc2Cl)c2ccccc12	Myeloid diff 2 active
COc1cc(-c2nnc(-c3ccc(N4CCOCC4)cc3)o2)cc(OC)c1OC	Cardio protect 53.1
CCOC(=O)c1cc(CC)sc1NC(=O)c1ccc(N2C(=O)CCC2=O)cc1	Pemphigus Ab inh 78.7
O=C(CNS(=O)(=O)c1cccc(F)c1)OCC(=O)N1CCCC1=O	none (no result: Pemphigus Ab inh)
CCOc1ccc(C(=O)OCC(=O)Nc2cc(S(=O)(=O)N3CCOCC3)ccc2N2CCOCC2)cc1	Pemphigus Ab inh -19
CN1c2cccc3cccc(c23)N(C)C1(C)C	Myeloid diff 2 inconclusive
Nc1c(C(=O)NC2CC2)c2nc3ccccc3nc2n1-c1ccc2c(c1)OCO2	Cardio protect 77 (no result: Pemphigus Ab inh)
CCOc1ccc(-c2c(C#N)c(N)nc3sc(C(=O)c4ccccc4)c(N)c23)cc1	HNF4A DNA FP 39.9
COc1ccc(-c2cc(=O)oc3cc(O)ccc23)cc1	none
COc1cccc(CN2CCN(CCCc3ccccc3)C(CCO)C2)c1OC (centres undefined)	none
O=C(NCc1ccc(OC(F)(F)F)cc1)c1cccc2c1C(=O)c1ccc(N3CCCC3)cc1S2(=O)=O	Myeloid diff 2 active
Cc1ccsc1C(=O)OCC(=O)NC1CCCCC1	none
O=c1[nH]c2ccccc2n2c(=S)[nH]nc12	none
CCCCCCCCC1CC(C(=O)Nc2ccccc2)C(=O)O1 (centres undefined)	none
COc1ccc(-c2cc(C(F)(F)F)n3nc(C(=O)N4CCN(C(=O)c5ccco5)CC4)cc3n2)cc1	Cardio protect 55
Cn1c(SCc2cccc([N+](=O)[O-])c2)nc2ccccc2c1=O	none (no result: Pemphigus Ab inh)
COc1cc(C(=O)OCc2cc(=O)oc3c(C)c(C)ccc23)ccc1OC(F)F	none
O=C1CCC[C@@H]2[C@H](Cc3ccccc3)[C@@H](O)C[C@@H]3CCN1[C@@H]32	none
